Among the data in ChEMBL document CHEMBL5678799 (Biochem J, 2009) are Activity and inhibition values, retold here.

Data set [1] has as its target Mitogen-activated protein kinase 8 (Homo sapiens) (UniProt P45983). The experiment in a line: Inhibition of recombinant human His6-tagged JNK1alpha1 (1 to 384 residues) expressed in baculovirus infected Sf21 cells assessed as remaining activity at 10 uM using ATF2 as substrate incubated for 30 mins in presence of [gamma-33P]ATP by filter binding method relative to control. The method, boiled down:
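Robotic radiometric panel assay, 30 min at room temperature (21 °C), with 10 mM magnesium acetate. […] Compound at 1 or 10 µM. Residual activity expressed relative to compound-free control; triplicate average ± S.D.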

The target in data set [2] is Tyrosine-protein kinase SYK (Homo sapiens) (UniProt P43405). The experiment in a line: Inhibition of recombinant human N-terminal His6-tagged SYK (1 to 635 residues) expressed in baculovirus infected Sf21 cells assessed as remaining activity at 10 uM using Poly (Glu,Tyr) as substrate incubated for 30 mins in presence of [gamma-33P]ATP by filter binding assay relative to control.

In data set [3] the target is T1, mTORC1 (Homo sapiens) (UniProt P42345+Q8N122+Q9BVC4). To be noted: HEK293, dose 30-1000 nM, time 30.0 min.
In data set [4] the target is Serine/threonine-protein kinase D1 (Homo sapiens) (UniProt Q15139). In words: Inhibition of recombinant human N-terminal His6-tagged PKD1 (2 to 912 residues) expressed in baculovirus infected Sf21 cells assessed as remaining activity at 1 uM using KKLNRTLSVA as substrate incubated for 30 mins in presence of [gamma-33P]ATP by filter binding method relative to control.
Chain of Serine/threonine-protein kinase D1 (Homo sapiens) (Q15139 whole entry, looked up, the tested form may be a part): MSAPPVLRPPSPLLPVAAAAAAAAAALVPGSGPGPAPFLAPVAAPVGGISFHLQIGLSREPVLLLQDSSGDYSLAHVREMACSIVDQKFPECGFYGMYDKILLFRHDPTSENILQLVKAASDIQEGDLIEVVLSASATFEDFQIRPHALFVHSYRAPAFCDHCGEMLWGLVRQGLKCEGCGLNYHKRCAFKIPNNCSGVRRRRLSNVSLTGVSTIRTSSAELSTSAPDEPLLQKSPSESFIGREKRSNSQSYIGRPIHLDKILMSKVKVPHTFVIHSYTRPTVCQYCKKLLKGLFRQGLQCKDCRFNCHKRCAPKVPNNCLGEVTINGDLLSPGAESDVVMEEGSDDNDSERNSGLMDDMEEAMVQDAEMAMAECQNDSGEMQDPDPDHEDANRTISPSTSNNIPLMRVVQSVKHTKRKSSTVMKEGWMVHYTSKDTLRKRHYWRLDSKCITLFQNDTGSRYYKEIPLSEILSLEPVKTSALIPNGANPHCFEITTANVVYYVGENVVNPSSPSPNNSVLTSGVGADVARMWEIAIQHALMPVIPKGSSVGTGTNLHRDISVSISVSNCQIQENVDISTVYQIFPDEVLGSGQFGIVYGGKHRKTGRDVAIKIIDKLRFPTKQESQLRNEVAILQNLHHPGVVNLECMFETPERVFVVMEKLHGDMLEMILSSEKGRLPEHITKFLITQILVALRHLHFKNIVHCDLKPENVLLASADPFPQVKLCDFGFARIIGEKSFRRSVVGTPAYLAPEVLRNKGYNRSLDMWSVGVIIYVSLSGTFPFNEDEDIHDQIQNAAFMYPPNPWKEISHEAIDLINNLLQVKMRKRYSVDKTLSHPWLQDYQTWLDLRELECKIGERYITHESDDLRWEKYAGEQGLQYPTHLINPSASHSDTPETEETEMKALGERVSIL
In data set [5] the target is Sphingosine kinase 2 (Homo sapiens) (UniProt Q9NRA0). The experiment in a line: Inhibition of SPHK2 (unknown origin) assessed as remaining activity at 10 uM using sphingosine as substrate incubated for 30 mins in presence of ATP relative to control. The method, boiled down: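 SPHK2 reaction: 10 μM sphingosine, 1 μM ATP, 50 mM Tris/HCl pH 7.5, 200 mM KCl, 5 mM MgCl2, 1 mM EGTA, 1 mM DTT, 30 min at room temperature. Kinase-Glo Plus luminescence read-out. Percentage of control activity, triplicate.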
Chain of Sphingosine kinase 2 (Homo sapiens) (Q9NRA0 whole entry): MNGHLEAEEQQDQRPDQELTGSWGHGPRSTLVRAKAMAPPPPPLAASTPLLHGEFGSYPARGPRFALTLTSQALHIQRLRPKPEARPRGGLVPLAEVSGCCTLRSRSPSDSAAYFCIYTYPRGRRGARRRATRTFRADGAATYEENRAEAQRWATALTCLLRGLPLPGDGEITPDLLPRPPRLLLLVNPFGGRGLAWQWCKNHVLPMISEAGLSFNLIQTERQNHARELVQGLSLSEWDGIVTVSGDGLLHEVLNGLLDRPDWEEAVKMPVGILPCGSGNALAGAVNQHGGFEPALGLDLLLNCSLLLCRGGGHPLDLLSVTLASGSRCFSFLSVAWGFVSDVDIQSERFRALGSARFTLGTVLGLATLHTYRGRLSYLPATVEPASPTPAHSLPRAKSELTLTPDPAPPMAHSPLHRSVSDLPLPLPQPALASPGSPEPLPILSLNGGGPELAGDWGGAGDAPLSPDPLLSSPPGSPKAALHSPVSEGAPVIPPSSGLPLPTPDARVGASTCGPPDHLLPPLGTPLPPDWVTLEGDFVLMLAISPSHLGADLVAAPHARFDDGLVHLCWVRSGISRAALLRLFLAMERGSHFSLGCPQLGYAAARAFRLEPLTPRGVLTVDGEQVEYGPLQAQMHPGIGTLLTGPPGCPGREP

Data set [6] is filed under the species Homo sapiens. The experiment in a line: Inhibition of choline kinase (unknown origin) assessed as remaining activity at 1 uM using choline as substrate incubated for 30 mins in presence of ATP by Kinase Glo assay relative to control. The method in brief: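 Choline kinase assayed with 1 mM choline, 1 μM ATP in 25 mM glycine/NaOH pH 8.5, 67 mM KCl, 5 mM MgCl2, 1 mM DTT, 30 min at room temperature. Stopped with Kinase-Glo Plus, luminescence read after 10 min. Activity relative to control, triplicate.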
A general note: Kinase-Glo measures the ATP left after a reaction by luminescence.

Data set [7] has as its system MEF. The experiment in a line: Induction of cell cycle arrest in mLST8 knockout MEF cells assessed as accumulation at G2 phase at 3 uM incubated for 1 to 3 days by propidium iodide staining based flow cytometric analysis (reference value: 14.1 +/- 0.69%). The format is toxicity. To be noted: mouse, time 1-3 day.
In data set [8] the target is mTORC2 (Homo sapiens) (UniProt P42345+Q6R327+Q9BVC4+Q9BPZ7). The note with it: HEK293, dose 30-1000 nM, time 30.0 min.
Data set [9] addresses CDK2/Cyclin A2 (Homo sapiens) (UniProt P24941+P20248). In words: Inhibition of recombinant human N-terminal GST-tagged CDK2 (2 to 298 residues)/N-terminal GST-tagged Cyclin A2 (171 to 432 residues) expressed in Escherichia coli assessed as remaining activity at 10 uM using YSPTSPSYSPTSPSYSPTSPKKK as substrate incubated for 30 mins in presence of [gamma-33P]ATP by filter binding method relative to control. The method, boiled down: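 Incubations ran robotically for 30 min at room temperature (21 °C) under linear conditions. Results are percent activity remaining versus controls without compound, as the mean of triplicates ± S.D.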

The target of data set [10] is Dual specificity tyrosine-phosphorylation-regulated kinase 1A (Homo sapiens) (UniProt Q13627). The experiment in a line: Inhibition of recombinant human N-terminal GST-tagged DYRK1A (1 to 502 residues) expressed in Escherichia coli assessed as remaining activity at 10 uM using KKISGRLSPIMTEQ as substrate incubated for 30 mins in presence of [gamma-33P]ATP by filter binding method relative to control. The method, boiled down: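 Run robotically for 30 min at 21 °C under linear conditions. Compound at 1 or 10 µM. Percentage activity remaining versus control without compound, triplicate mean ± S.D.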

In data set [11] the target is Protein kinase C alpha type (Homo sapiens) (UniProt P17252). In words: Inhibition of recombinant human N-terminal His6-tagged PKCalpha (1 to 672 residues) expressed in baculovirus infected Sf21 cells assessed as remaining activity at 10 uM using Histone H1 as substrate incubated for 30 mins in presence of [gamma-33P]ATP by filter binding method relative to control.

For data set [12], the target named is T1, mTORC1 (Homo sapiens). The note with it: HEK293, dose 30.0 nM, time 30.0 min.
The target of data set [13] is Serine/threonine-protein kinase PAK 5 (Homo sapiens) (UniProt Q9P286). The experiment in a line: Inhibition of recombinant human N-terminal GST-tagged PAK5 (2 to 719 residues) expressed in Escherichia coli assessed as remaining activity at 1 uM using RRRLSFAEPG as substrate incubated for 30 mins in presence of [gamma-33P]ATP by filter binding method relative to control. The method in brief:
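Panel assays were run for 30 min at 21 °C, within the linear range for time and enzyme. […] Results are percent activity remaining relative to compound-free control, averaged from triplicate ± S.D.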

Active and inactive are the calls of the source. The calls are words filed in the database; no cut-off is given here.

Chain of Mitogen-activated protein kinase 8 (Homo sapiens) (P45983 whole entry, the tested form may be a part): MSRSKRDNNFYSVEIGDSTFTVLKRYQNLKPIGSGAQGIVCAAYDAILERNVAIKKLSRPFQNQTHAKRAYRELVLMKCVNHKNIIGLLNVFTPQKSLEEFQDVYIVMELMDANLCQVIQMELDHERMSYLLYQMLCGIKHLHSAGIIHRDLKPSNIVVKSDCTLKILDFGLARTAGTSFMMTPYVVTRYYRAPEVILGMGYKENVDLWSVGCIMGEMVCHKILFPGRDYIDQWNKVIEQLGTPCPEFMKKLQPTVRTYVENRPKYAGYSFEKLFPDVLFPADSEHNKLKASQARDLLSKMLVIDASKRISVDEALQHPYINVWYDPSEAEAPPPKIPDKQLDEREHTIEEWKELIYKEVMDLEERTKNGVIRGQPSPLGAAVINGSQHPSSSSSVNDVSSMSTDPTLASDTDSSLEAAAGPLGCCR
Chain of Serine/threonine-protein kinase PAK 5 (Homo sapiens) (Q9P286 whole entry, looked up, the tested form may be a part): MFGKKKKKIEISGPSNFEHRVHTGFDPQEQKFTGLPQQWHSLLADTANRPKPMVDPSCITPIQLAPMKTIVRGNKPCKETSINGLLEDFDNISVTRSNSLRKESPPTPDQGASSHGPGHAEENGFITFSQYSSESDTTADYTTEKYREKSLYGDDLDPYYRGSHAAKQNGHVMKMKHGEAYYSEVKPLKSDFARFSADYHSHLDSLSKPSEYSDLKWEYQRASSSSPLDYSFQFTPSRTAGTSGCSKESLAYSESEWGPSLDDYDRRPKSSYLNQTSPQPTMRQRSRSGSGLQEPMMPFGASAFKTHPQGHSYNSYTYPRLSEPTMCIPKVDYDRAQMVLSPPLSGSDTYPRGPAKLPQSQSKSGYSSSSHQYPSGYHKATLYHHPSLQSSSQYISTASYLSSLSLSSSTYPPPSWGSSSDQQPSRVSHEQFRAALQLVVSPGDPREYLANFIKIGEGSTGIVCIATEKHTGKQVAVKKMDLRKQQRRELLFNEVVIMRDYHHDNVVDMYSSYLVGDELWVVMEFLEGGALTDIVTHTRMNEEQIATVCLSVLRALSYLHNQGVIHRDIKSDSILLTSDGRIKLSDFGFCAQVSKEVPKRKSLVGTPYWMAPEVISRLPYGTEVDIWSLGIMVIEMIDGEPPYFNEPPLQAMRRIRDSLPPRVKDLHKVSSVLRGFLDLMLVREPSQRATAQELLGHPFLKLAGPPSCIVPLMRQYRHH

Regarding `COc1ccc(-c2ccc3c(N4CCOCC4)nc(N4C[C@@H](C)O[C@@H](C)C4)nc3n2)cc1CO` [Ku-0063794], the Activity in data set [1] came to 93%; in data set [2], 83%; in data set [4], 80%; in [5], 116%; in data set [6], 102%; in data set [7], 13.3%. For the same compound, the Activity turned out to be 90% in data set [9], 80% in data set [10], 86% in data set [11] and 101% in [13]. Also, the inhibition result in [3], in data set [8] and in data set [12] was “Active” throughout.
